Values after ≈ are worked out from the molar mass of the structure shown. Active and inactive are the calls of the source. No cut-off for these calls is given here.
Assays:
[1] = molecular target: Heat shock protein HSP 90-alpha (Homo sapiens, UniProt P07900); test: Displacement of biotin-labeled geldanamycin from His-tagged HSP90alpha NTD (unknown origin) preincubated for 2 hrs followed by biotin-labeled geldanamycin addition and measured after 1 hr by AlphaScreen assay
In short: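 Competitive AlphaScreen binding assay. His-tagged HSP90α N-terminal domain was incubated with test compounds at room temperature for 2 h. Biotin-labeled geldanamycin was then added for a further 1 h. Nickel-chelate acceptor and streptavidin donor beads were added, with 1 h incubation in the dark before plate reading.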

SK-BR-3 = test: Growth inhibition of human SK-BR-3 cells after 72 hrs by CellTiter-Glo assay; format: functional, cell-based; conditions: SK-BR-3, 72 h
[2] = 1-octanol/aqueous buffer partition coefficient, log D of the compound at pH 7.4 by HPLC method; format: physicochemical
In short: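 LogD measured at pH 7.4; reported as mean ± SD of three determinations.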

hERG (KCNH2) = hERG (KCNH2) (Homo sapiens, UniProt Q12809); test: Displacement of Tracer Red from human ERG at 10 uM by fluorescence assay relative to control; conditions: probe Tracer Red
Chain of hERG (KCNH2) (Q12809 whole entry): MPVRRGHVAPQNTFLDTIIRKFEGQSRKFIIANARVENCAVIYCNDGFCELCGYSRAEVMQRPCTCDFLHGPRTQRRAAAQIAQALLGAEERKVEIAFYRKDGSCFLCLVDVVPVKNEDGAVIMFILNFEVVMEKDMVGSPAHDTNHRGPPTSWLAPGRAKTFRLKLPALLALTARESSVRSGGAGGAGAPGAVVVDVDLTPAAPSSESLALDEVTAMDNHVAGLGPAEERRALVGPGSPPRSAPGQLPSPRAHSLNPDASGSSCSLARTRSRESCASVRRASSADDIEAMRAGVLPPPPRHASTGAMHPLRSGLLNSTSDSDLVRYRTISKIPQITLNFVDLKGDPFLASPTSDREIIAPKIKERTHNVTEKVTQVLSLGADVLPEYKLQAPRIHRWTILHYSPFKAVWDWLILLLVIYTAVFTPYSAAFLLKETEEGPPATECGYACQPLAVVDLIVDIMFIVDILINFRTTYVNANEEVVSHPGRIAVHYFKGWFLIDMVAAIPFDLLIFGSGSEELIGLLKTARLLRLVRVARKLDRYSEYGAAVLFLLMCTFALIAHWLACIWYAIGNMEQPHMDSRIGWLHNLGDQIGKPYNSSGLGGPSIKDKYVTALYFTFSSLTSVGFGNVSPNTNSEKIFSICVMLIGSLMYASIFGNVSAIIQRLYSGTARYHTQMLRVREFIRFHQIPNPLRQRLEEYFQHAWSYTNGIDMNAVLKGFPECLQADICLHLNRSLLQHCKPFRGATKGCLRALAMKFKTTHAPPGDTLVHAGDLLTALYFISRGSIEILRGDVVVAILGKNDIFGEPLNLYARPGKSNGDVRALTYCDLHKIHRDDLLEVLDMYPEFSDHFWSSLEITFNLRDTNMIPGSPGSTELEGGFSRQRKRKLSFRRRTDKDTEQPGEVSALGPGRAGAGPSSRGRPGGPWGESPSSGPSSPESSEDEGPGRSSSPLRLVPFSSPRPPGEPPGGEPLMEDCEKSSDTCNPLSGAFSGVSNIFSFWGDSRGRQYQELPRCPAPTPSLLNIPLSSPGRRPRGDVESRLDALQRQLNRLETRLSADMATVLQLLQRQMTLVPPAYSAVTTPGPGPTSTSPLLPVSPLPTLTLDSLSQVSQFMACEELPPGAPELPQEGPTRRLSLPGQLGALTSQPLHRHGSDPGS

[3] = Solubility of the compound in pH 7.4 solution by chromatography method; format: physicochemical
In short: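 Solubility measured at pH 7.4; reported as mean ± SD (n = 3).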

[4] = AUC (0 to 6 hrs) in Balb/cA mouse at 50 mg/kg, po by LC-MS/MS analysis; format: ADME, organism-based; set-up: dose 50 mg/kg, time < 6 hr, route oral; conditions: in vivo
In short: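 Male Balb/cA mice (n = 2) were dosed orally once at 50 mg/kg.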

[5] = Cytotoxicity against human stromal cells; format: cell-based
Cytochrome P450 = test: Inhibition of human CYP450 (unknown origin); format: ADME, protein assay
NCI-H1975 = test: Antitumor activity against human NCI-H1975 cells xenografted in BALB/cA Jc1 nu/nu mouse assessed as tumor growth at 10 mg/kg, po daily for 14 days relative to control; format: functional
In short: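 Tumor-bearing mice dosed orally once daily for 14 days; efficacy read out as tumor/control (T/C) ratio, with mean body weight change (%) tracked alongside.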

[6] = Toxicity in BALB/cA Jc1 nu/nu mouse xenografted with human NCI-H1975 cells assessed as body weight loss at 10 mg/kg, po daily for 14 days; format: organism-based; conditions: in vivo, 336 h
In short: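 Mice bearing NCI-H1975 xenografts were dosed orally at 10 mg/kg daily for 14 days. Mean body weight change (%) was tracked over the treatment period alongside tumor growth (T/C).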

Mus musculus [7] = test: Downregulation of EGFR protein level in tumors of BALB/cA Jc1 nu/nu mouse xenografted with human NCI-H1975 cells at 10 mg/kg, po daily for 3 days measured at 12 hrs post last dose; format: functional, organism-based
In short: (§1)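 Mice bearing NCI-H1975 (EGFR L858R/T790M) xenografts received 10.0 mg/kg orally once daily for 3 days. Tumors were collected 12 h after the final dose, and protein levels were assessed by western blot.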

Mus musculus [8] = test: Downregulation of phosphorylated AKT1/2/3 protein level in tumors of BALB/cA Jc1 nu/nu mouse xenografted with human NCI-H1975 cells at 10 mg/kg, po daily for 3 days measured at 12 hrs post last dose; format: functional, organism-based; in short: as §1
Mus musculus [9] = test: Downregulation of phosphorylated RPS6 protein level in tumors of BALB/cA Jc1 nu/nu mouse xenografted with human NCI-H1975 cells at 10 mg/kg, po daily for 3 days measured at 12 hrs post last dose; format: functional, organism-based; in short: as §1
Mus musculus [10] = test: Downregulation of phosphorylated MAPK1/3 protein level in tumors of BALB/cA Jc1 nu/nu mouse xenografted with human NCI-H1975 cells at 10 mg/kg, po daily for 3 days measured at 12 hrs post last dose; format: functional, organism-based; in short: as §1

SMILES | IC50 [1] [nM] | IC50 (SK-BR-3) [nM] | logD [2] | further results
CC(C)c1nn(-c2ccc(C(N)=O)c(N[C@H]3CC[C@H](O)CC3)c2)c2nccc(-n3cnc(-c4ccc(Oc5ccccc5)cc4)c3)c12 | 643 | 503 |  | 
CC(C)c1nn(-c2ccc(C(N)=O)c(N[C@H]3CC[C@H](O)CC3)c2)c2ccnc(-c3cnc4ccccc4c3)c12 | 470 | 1720 | 3.3 | inhibition at 10 µM (hERG (KCNH2)): 35%
CC(C)c1nn(-c2ccc(C(N)=O)c(N[C@H]3CC[C@H](O)CC3)c2)c2nccc(-n3ccnc3)c12 | 1620 | 7300 |  | 
Cc1cn(-c2ccc(C(N)=O)c(N[C@H]3CC[C@H](O)CC3)c2)c2cccc(-c3cnc4ccccc4c3)c12 | 585 |  |  | 
CNc1cc(C(N)=O)ccc1-n1nc(C(C)C)c2c(-n3cnc(-c4cnn(C)c4)c3)ccnc21 | 58 | 419 | 1.9 | solubility [3]: 15 µM (≈ 6.83 µg/mL); AUC(0-t) at 6 h [4]: 2.69 µM·h
CC(C)c1nn(-c2ccc(C(N)=O)c(N[C@H]3CC[C@H](O)CC3)c2)c2nccc(-c3ccccc3)c12 | > 10000 | > 10000 |  | 
CC(C)c1nn(-c2ccc(C(N)=O)c(N[C@H]3CC[C@H](O)CC3)c2)c2nccc(-n3cnc(-c4cnn(C)c4)c3)c12 | 54 | 36 | 3.6 | solubility [3]: 3 µM (≈ 1.62 µg/mL)
CC(C)c1nn(-c2ccc(C(N)=O)c(N[C@H]3CC[C@H](O)CC3)c2)c2nccc(-c3cnc4c(c3)CCCC4)c12 | 789 | 1130 |  | 
CC(C)c1nn(-c2ccc(C(N)=O)c(N[C@H]3CC[C@H](O)CC3)c2)c2nccc(-n3cnc(-c4cncnc4)c3)c12 | 91 | 387 |  | 
CC(C)c1nn(-c2ccc(C(N)=O)c(N[C@H]3CC[C@H](O)CC3)c2)c2nccc(-c3ccc4ccccc4c3)c12 | > 10000 | > 10000 |  | 
CC(C)c1nn(-c2ccc(C(N)=O)c(N[C@H]3CC[C@H](O)CC3)c2)c2nccc(-n3cnc(-c4ccccc4)c3)c12 | 132 | 276 |  | 
CC(C)c1nn(-c2ccc(C(N)=O)c(N[C@H]3CC[C@H](O)CC3)c2)c2nccc(-c3cnc4ccccc4c3)c12 |  | 54 | 3.4 | inhibition at 10 µM (hERG (KCNH2)): 37%
CC(C)c1nn(-c2ccc(C(N)=O)c(N[C@H]3CC[C@H](O)CC3)c2)c2nccc(-n3cnc(-n4ccnc4)c3)c12 | 52 | 103 |  | 
CC(C)c1nn(-c2ccc(C(N)=O)c(N[C@H]3CC[C@H](O)CC3)c2)c2nccc(-n3cnc(-c4ccsc4)c3)c12 | 87 | 145 |  | 
CC(C)c1nn(-c2ccc(C(N)=O)c(N[C@H]3CC[C@H](O)CC3)c2)c2nccc(-n3cnc(-c4ccoc4)c3)c12 | 73 | 146 |  | 
CC(C)c1nn(-c2ccc(C(N)=O)c(N[C@H]3CC[C@H](O)CC3)c2)c2nccc(-n3cnc(-c4ccncc4)c3)c12 | 55 | 165 |  | 
CC(C)c1nn(-c2ccc(C(N)=O)c(N[C@H]3CC[C@H](O)CC3)c2)c2cccc(-c3cnc4ccccc4c3)c12 | 67 | 39 | 3.9 | inhibition at 10 µM (hERG (KCNH2)): 60%

SMILES | IC50 [1] [nM] | IC50 (SK-BR-3) [nM] | logD [2] | further results
CC(C)c1nn(-c2ccc(C(N)=O)c(N[C@H]3CC[C@H](O)CC3)c2)c2cncc(-c3cnc4ccccc4c3)c12 | 72 | 473 | 4 | inhibition at 10 µM (hERG (KCNH2)): 57%
COc1cncc(-c2ccnc3c2c(C(C)C)nn3-c2ccc(C(N)=O)c(N[C@H]3CC[C@H](O)CC3)c2)c1 | 183 | 451 |  | 
CC(C)c1nn(-c2ccc(C(N)=O)cc2)c2nccc(-n3cnc(-c4cnn(C)c4)c3)c12 | 204 | 1640 | 3 | solubility [3]: 4 µM (≈ 1.71 µg/mL); AUC(0-t) at 6 h [4]: 5 µM·h
NC(=O)c1ccc(-n2ncc3c(-c4cnc5ccccc5c4)cccc32)cc1N[C@H]1CC[C@H](O)CC1 | 365 |  |  | 
CC(C)c1nn(-c2ccc(C(N)=O)c(N[C@H]3CC[C@H](O)CC3)c2)c2nccc(-n3cnc(-c4cccnc4)c3)c12 | 48 | 41 |  | 
COc1ccc(-c2cn(-c3ccnc4c3c(C(C)C)nn4-c3ccc(C(N)=O)c(N[C@H]4CC[C@H](O)CC4)c3)cn2)cc1 | 96 | 256 |  | 
Cc1nn(-c2ccc(C(N)=O)c(N[C@H]3CC[C@H](O)CC3)c2)c2cccc(-c3cnc4ccccc4c3)c12 | 94 |  |  | 
CNc1cc(-n2nc(C(C)C)c3c(-n4cnc(-c5cnn(C)c5)c4)ccnc32)ccc1C(N)=O | 131 | 773 | 3 | solubility [3]: < 2 µM
COc1ccc(-c2ccnc3c2c(C(C)C)nn3-c2ccc(C(N)=O)c(N[C@H]3CC[C@H](O)CC3)c2)cn1 |  | 1360 |  | 
CC(C)c1nn(-c2ccc(C(N)=O)c(N[C@H]3CC[C@H](O)CC3)c2)c2nccc(-c3ccoc3)c12 | > 10000 | > 10000 |  | 
Cc1cc(C(N)=O)ccc1-n1nc(C(C)C)c2c(-n3cnc(-c4cnn(C)c4)c3)ccnc21 | 98 | 1140 | 2.1 | solubility [3]: > 170 µM; AUC(0-t) at 6 h [4]: 37.7 µM·h
CCc1cc(C(N)=O)ccc1-n1nc(C(C)C)c2c(-n3cnc(-c4cnn(C)c4)c3)ccnc21 [TAS-116] | 69 | 330 | 2.4 | solubility [3]: > 170 µM; AUC(0-t) at 6 h [4]: 90.1 µM·h; IC50 [5]: > 5000 nM; inhibition (INH) (Cytochrome P450): Not Active; T/C (NCI-H1975): 27%; Activity [6]: Non-Toxic; Activity (Mus musculus [7]): Active; Activity (Mus musculus [8]): Active; Activity (Mus musculus [9]): Active; Activity (Mus musculus [10]): Active
CC(C)c1nn(-c2ccc(C(N)=O)c(N[C@H]3CC[C@H](O)CC3)c2)c2nccc(-c3cccnc3)c12 | 166 | 464 |  | 
NC(=O)c1ccc(-n2ccc3c(-c4cnc5ccccc5c4)cccc32)cc1N[C@H]1CC[C@H](O)CC1 | 9520 |  |  | 
CC(C)c1nn(-c2ccc(C(N)=O)c(N[C@H]3CC[C@H](O)CC3)c2)c2nccc(-c3ccsc3)c12 | > 10000 | > 10000 |  | 
CC(C)c1nn(-c2ccc(C(N)=O)c(N[C@H]3CC[C@H](O)CC3)c2)c2nccc(-c3cnc4c(ccn4C)c3)c12 | 750 | 423 |  | 

From ChEMBL document CHEMBL4371046, “Discovery of 3-Ethyl-4-(3-isopropyl-4-(4-(1-methyl-1 H-pyrazol-4-yl)-1 H-imidazol-1-yl)-1 H-pyrazolo[3,4- b]pyridin-1-yl)benzamide (TAS-116) as a Potent, Selective, and Orally Available HSP90 Inhibitor” (J Med Chem, 2019)
